Read-outs that look alike come from different tables or passages of the source.

Series [1] deals with HuH7 cells. In kind it is cell-based, human.
For series [2], the system named is P. falciparum Dd2 asexual blood stage parasites. Put plainly: P. falciparum Dd2 asexual blood stage inhibition. Conditions: read-out: blood stage parasite EC50, dose-response. In kind it is cell-based, Plasmodium falciparum. The procedure, abridged:
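Asexual blood-stage P. falciparum Dd2 cultured with test compound in O-positive human blood for 72 h at 37 °C under 93% N2, 4% CO2, 3% O2, with 0.2% DMSO final. Nuclei then stained with SYBR Green I and fluorescence read. Data normalised to DMSO, with artesunate as positive control.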

The target in series [3] is T1, PfPK5 (Plasmodium falciparum, UniProt P61075). Conditions: read-out: PfPK5 Kd; cited from earlier work.
Series [4] has as its target T1, PfPK5. Put plainly: KINOMEscan active-site-directed competition binding assay, PfPK5. Conditions: read-out: PfPK5 Kd(app), determined in duplicate, 0–30 μM.
Series [5] concerns the target T1, PfPK5. Conditions: read-out: PfPK5 IC50; cited from earlier work.

T1 sequence (P61075 whole entry): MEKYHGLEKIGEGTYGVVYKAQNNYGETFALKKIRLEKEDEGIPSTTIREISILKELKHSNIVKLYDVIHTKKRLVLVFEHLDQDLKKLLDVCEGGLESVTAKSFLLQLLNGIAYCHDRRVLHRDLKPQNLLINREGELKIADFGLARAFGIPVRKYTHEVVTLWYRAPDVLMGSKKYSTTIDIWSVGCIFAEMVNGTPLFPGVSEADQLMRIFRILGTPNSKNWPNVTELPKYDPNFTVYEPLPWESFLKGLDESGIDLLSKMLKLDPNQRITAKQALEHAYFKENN

In the case of `Nc1nc(Nc2ccc(S(N)(=O)=O)cc2)nn1C(=S)Nc1c(F)cccc1F` [Compound 1a], the half-maximal effective concentration (EC50) (usually the concentration giving half of the maximal effect) was determined as 67 µM in series [1] and 0.14 µM in series [2]. Further, the Kd in series [3] is 0.32 µM; in series [4], 0.37 µM.
For `CC(C)[C@H](CO)Nc1nc(Nc2cccc(Cl)c2)c2ncn(C(C)C)c2n1` [Purvalanol A, purvalanol A], the half-maximal inhibitory concentration (IC50) (in general, the midpoint of a concentration-inhibition curve) in series [5] is 8 µM.
With `O=C1Nc2ccccc2/C1=C1/Nc2ccccc2/C1=N\O` [indirubin-3´-monoxime], the half-maximal inhibitory concentration (IC50) in series [5] is 6 µM.
